Measured values as given in ChEMBL document CHEMBL1135842, “Synthesis and biological activity of polygalloyl-dendrimers as stable tannic acid mimics” (Bioorg Med Chem Lett, 2002).

Assays:
[1] = The degree of collagen cross-linking by hydrothermal shrinkage temperature was determined; assay type: functional
Outline: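 Purified skin collagen matrices incubated 48 h at room temperature with samples at 4 mM in 85% glycerol; hydrothermal shrinkage onset temperature (Ts) recorded, with untreated matrix as reference. Means of five experiments with SEM; significance versus tannic acid at p<0.05.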

[2] = Effective dose required for antioxidant activity was measured as dose giving 50% decolorization of 2,2-diphenyl-1-picryl-hydrazyl (DPPH); assay type: functional
Outline: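 DPPH radical scavenging: compounds serially diluted ([…]), incubated with […] in 75% ethanol for 15 min at room temperature; absorbance read at 550 nm. ED50 (dose giving 50% decolorization) obtained by linear regression of absorbance curves; means of five experiments, SEM reported.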

| SMILES | Ts [1] [°C] | ED50 [2] [µM] |
| --- | --- | --- |
| O=C(O)c1cc(OCCNC(=O)c2cc(OCCNC(=O)c3cc(O)c(O)c(O)c3)cc(OCCNC(=O)c3cc(O)c(O)c(O)c3)c2)cc(OCCNC(=O)c2cc(OCCNC(=O)c3cc(O)c(O)c(O)c3)cc(OCCNC(=O)c3cc(O)c(O)c(O)c3)c2)c1 | 57.9 | 7.4 |
| O=C(O)c1cc(O)c(O)c(O)c1 | 57.5 | 14.3 |
| O=C(OC[C@H]1O[C@@H](OC(=O)c2cc(O)c(O)c(OC(=O)c3cc(O)c(O)c(O)c3)c2)[C@H](OC(=O)c2cc(O)c(O)c(OC(=O)c3cc(O)c(O)c(O)c3)c2)[C@@H](OC(=O)c2cc(O)c(O)c(OC(=O)c3cc(O)c(O)c(O)c3)c2)[C@@H]1OC(=O)c1cc(O)c(O)c(OC(=O)c2cc(O)c(O)c(O)c2)c1)c1cc(O)c(O)c(OC(=O)c2cc(O)c(O)c(O)c2)c1 | 59.5 | 2.9 |
| O=C(O)c1cc(OCCNC(=O)c2cc(O)c(O)c(O)c2)cc(OCCNC(=O)c2cc(O)c(O)c(O)c2)c1 | 58.4 | 13.7 |
| O=C(O)c1cc(OCCNC(=O)c2cc(OCCNC(=O)c3cc(OCCNC(=O)c4cc(O)c(O)c(O)c4)cc(OCCNC(=O)c4cc(O)c(O)c(O)c4)c3)cc(OCCNC(=O)c3cc(OCCNC(=O)c4cc(O)c(O)c(O)c4)cc(OCCNC(=O)c4cc(O)c(O)c(O)c4)c3)c2)cc(OCCNC(=O)c2cc(OCCNC(=O)c3cc(OCCNC(=O)c4cc(O)c(O)c(O)c4)cc(OCCNC(=O)c4cc(O)c(O)c(O)c4)c3)cc(OCCNC(=O)c3cc(OCCNC(=O)c4cc(O)c(O)c(O)c4)cc(OCCNC(=O)c4cc(O)c(O)c(O)c4)c3)c2)c1 | 57 | 4.7 |
